The source of these data is ChEMBL document CHEMBL1144581, “alpha-Amino acid derivatives as proton pump inhibitors and potent anti-ulcer agents” (2007).

The species entered for the first experiment is Rattus norvegicus. Briefly: Inhibition of gastric H+/K(+)-ATPase activity in Sprague-Dawley rat microsomal vesicles at 10 umol. The format is microsomes. To be noted: Stomach, Microsome. The gist of the method:
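Rat gastric microsomes were prepared by density gradient and differential centrifugation. The medium held 40 mM Tris-HCl pH 7.4, 2 mM MgCl2, 10 mM KCl (water for blank) and […] vesicular protein. Compound was preincubated 30 min at 37 °C. Tris-ATP at 0.3, 1.0 or 3 mM was then added for 20 min and stopped with chilled 10% TCA. Released Pi was read at 530 nm; % inhibition vs control.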
As to `CCOC(=O)[C@@H](NC(=O)OCc1ccccc1)C(O)/C=C/c1ccccc1` (some centres undefined), the inhibition (usually the share of the control response that was lost under treatment) stood at 65%.

In the case of `COc1ccccc1CN1C(=O)CC[C@H]1C(=O)O`, the inhibition amounted to 49%.

Consider `Cc1ccc(CN2C(=O)CC[C@H]2C(=O)OC(C)(C)C)cc1`, for which the inhibition is 79%.

`CC(C)(C)OC(=O)[C@@H]1CCC(=O)N1Cc1ccccc1` had an inhibition of 92%.

The compound `O=C(O)[C@@H]1CCCN1C(=O)/C=C/c1ccccc1` showed an inhibition of 58%.

`CC(C)(C)OC(=O)N[C@@H](CO)C(=O)O` returned an inhibition of 34%.

In turn, `CCOC(=O)[C@@H](NC(=O)OCc1ccccc1)C(O)C#C[Si](C)(C)C` (some centres undefined) gave an inhibition of 10%.

In the case of `COC(=O)[C@@H]1CCCN1C(=O)Cc1ccc(OC)cc1`, the inhibition amounted to 52%.

Turning to `Cc1ccccc1CN1C(=O)CC[C@H]1C(=O)O`, the inhibition came out at 46%.

For `O=C1CC[C@@H](C(=O)O)N1` [PIDOLIC ACID], the inhibition came to 67%.

In the case of `O=C(O)[C@H]1CCC(=O)N1Cc1ccccc1`, the inhibition amounted to 55%.

`O=C(N[C@@H](COCc1ccccc1)C(=O)O)OCc1ccccc1` had an inhibition of 59%.

As for `O=C(O)[C@@H]1CCC(=O)N1Cc1cccc2ccccc12`, the inhibition worked out at 53%.

`COC(=O)[C@@H]1CCC(=O)N1Cc1ccc(Cl)cc1` returned an inhibition of 46%.

Regarding `COC(=O)[C@@H]1CCCN1C(=O)c1ccccc1`, the inhibition turned out to be 91%.

`CC(C)(C)[C@H]1OC(=O)[C@@]2(C3(O)CCCCC3)CCC(=O)N12` registered an inhibition of 55%.

Compound `COC(=O)[C@@H]1CCCN1C(=O)/C=C/c1ccccc1` registered an inhibition of 62%.

In turn, `CC(C)(C)OC(=O)[C@@H]1CCC(=O)N1Cc1ccccc1Cl` came in with an inhibition of 88%.

`O=C(N[C@H](CO)C(=O)O)OCc1ccccc1`: the inhibition came to 46%.

`CCOC(=O)N1CCC[C@H]1C(=O)OC` returned an inhibition of 68%.

The compound `O=C(O)[C@@H]1CCC(=O)N1Cc1ccccc1` yielded an inhibition of 44%.

Regarding `O=C(O)[C@@H]1CCC(=O)N1Cc1ccccc1Cc1ccccc1`, the inhibition amounted to 71%.

The compound `O=C(O)[C@@H]1CCCN1C(=O)Cc1ccccc1` gave an inhibition of 92%.

The compound `CC(C)(C)[C@H]1OC(=O)[C@@]2([C@@H](O)c3ccccc3)CCC(=O)N12` registered an inhibition of 44%.

Take `CC(C)N1C(=O)CC[C@H]1C(=O)OC(C)(C)C`: the inhibition was determined as 52%.

For the compound `Cc1ccccc1CN1C(=O)CC[C@H]1C(=O)OC(C)(C)C`, the inhibition is 68%.

Take `O=C(O)[C@@H]1CCC(=O)N1Cc1ccccc1Cl`: the inhibition stood at 32%.

On to `CC(C)(C)[C@H]1OC(=O)[C@@H]2CCC(=O)N21`, for which the inhibition was 92%.

The species entered for another experiment is Rattus norvegicus. Briefly: Antisecretory activity in rat pylorus ligation-induced ulcer model determined by ratio of total acidity inhibition in drug treated to untreated control. The format is functional.
Details: not given
An outline of the steps: (§1)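 Sprague Dawley rats (130-150 g) fasted 24 h with water ad libitum; pylorus ligated through a midline incision under ether anesthesia. Dosing oral, 1 h before ligation. Gastric juice free and total acidity titrated against 0.01 N NaOH, with Topfer's reagent and phenolphthalein as indicators. Values expressed as ratio of percent inhibition, treated vs control group.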
On to `CCOC(=O)[C@@H](NC(=O)OCc1ccccc1)C(O)/C=C/c1ccccc1` (some centres undefined), for which the Activity is 0.98.

For `COc1ccccc1CN1C(=O)CC[C@H]1C(=O)O`, the Activity is listed as 0.64.

`Cc1ccc(CN2C(=O)CC[C@H]2C(=O)OC(C)(C)C)cc1`: the Activity turned out to be 0.52.

`CC(C)(C)OC(=O)[C@@H]1CCC(=O)N1Cc1ccccc1`: the Activity came to 0.52.

With `O=C(O)[C@@H]1CCCN1C(=O)/C=C/c1ccccc1`, the Activity is 0.76.

In the case of `CC(C)(C)OC(=O)N[C@@H](CO)C(=O)O`, the Activity was 0.72.

For `CCOC(=O)[C@@H](NC(=O)OCc1ccccc1)C(O)C#C[Si](C)(C)C` (some centres undefined), the Activity amounted to 1.

In the case of `COC(=O)[C@@H]1CCCN1C(=O)Cc1ccc(OC)cc1`, the Activity was 0.86.

With `Cc1ccccc1CN1C(=O)CC[C@H]1C(=O)O`, the Activity is 0.89.

On to `O=C1CC[C@@H](C(=O)O)N1` [PIDOLIC ACID], for which the Activity was found to be 0.75.

With `O=C(O)[C@H]1CCC(=O)N1Cc1ccccc1`, the Activity worked out at 0.51.

On to `O=C(N[C@@H](COCc1ccccc1)C(=O)O)OCc1ccccc1`, for which the Activity is listed as 0.5.

As to `O=C(O)[C@@H]1CCC(=O)N1Cc1cccc2ccccc12`, the Activity was determined as 0.91.

On to `COC(=O)[C@@H]1CCC(=O)N1Cc1ccc(Cl)cc1`, for which the Activity stood at 1.01.

Regarding `COC(=O)[C@@H]1CCCN1C(=O)c1ccccc1`, the Activity worked out at 1.14.

Take `CC(C)(C)[C@H]1OC(=O)[C@@]2(C3(O)CCCCC3)CCC(=O)N12`: the Activity is given as 0.22.

In the case of `COC(=O)[C@@H]1CCCN1C(=O)/C=C/c1ccccc1`, the Activity came out at 0.59.

For the compound `CC(C)(C)OC(=O)[C@@H]1CCC(=O)N1Cc1ccccc1Cl`, the Activity was determined as 0.27.

As for `O=C(N[C@H](CO)C(=O)O)OCc1ccccc1`, the Activity is 0.49.

For the compound `CCOC(=O)N1CCC[C@H]1C(=O)OC`, the Activity is given as 0.64.

For the compound `O=C(O)[C@@H]1CCC(=O)N1Cc1ccccc1`, the Activity came out at 0.93.

Consider `O=C(O)[C@@H]1CCC(=O)N1Cc1ccccc1Cc1ccccc1`, for which the Activity was found to be 0.33.

Consider `O=C(O)[C@@H]1CCCN1C(=O)Cc1ccccc1`, for which the Activity came out at 0.38.

In the case of `CC(C)(C)[C@H]1OC(=O)[C@@]2([C@@H](O)c3ccccc3)CCC(=O)N12`, the Activity amounted to 0.27.

Take `CC(C)N1C(=O)CC[C@H]1C(=O)OC(C)(C)C`: the Activity is 0.69.

For `Cc1ccccc1CN1C(=O)CC[C@H]1C(=O)OC(C)(C)C`, the Activity was 0.62.

As for `O=C(O)[C@@H]1CCC(=O)N1Cc1ccccc1Cl`, the Activity was found to be 0.51.

`CC(C)(C)[C@H]1OC(=O)[C@@H]2CCC(=O)N21`: the Activity came out at 0.49.

For the next experiment, the species on record is Rattus norvegicus. Briefly: Antisecretory activity in rat pylorus ligation-induced ulcer model determined by ratio of free acidity inhibition in drug treated to untreated control. The format is functional.
Details: not given
An outline of the steps:
as §1
For the compound `CCOC(=O)[C@@H](NC(=O)OCc1ccccc1)C(O)/C=C/c1ccccc1` (some centres undefined), the Activity is reported as 0.93.

Consider `COc1ccccc1CN1C(=O)CC[C@H]1C(=O)O`, for which the Activity is 0.61.

As to `Cc1ccc(CN2C(=O)CC[C@H]2C(=O)OC(C)(C)C)cc1`, the Activity came to 0.48.

With `CC(C)(C)OC(=O)[C@@H]1CCC(=O)N1Cc1ccccc1`, the Activity was found to be 0.34.

As for `O=C(O)[C@@H]1CCCN1C(=O)/C=C/c1ccccc1`, the Activity stood at 0.65.

Regarding `CC(C)(C)OC(=O)N[C@@H](CO)C(=O)O`, the Activity was 0.71.

For `CCOC(=O)[C@@H](NC(=O)OCc1ccccc1)C(O)C#C[Si](C)(C)C` (some centres undefined), the Activity worked out at 1.01.

As for `COC(=O)[C@@H]1CCCN1C(=O)Cc1ccc(OC)cc1`, the Activity was found to be 0.81.

With `Cc1ccccc1CN1C(=O)CC[C@H]1C(=O)O`, the Activity is reported as 0.92.

Consider `O=C1CC[C@@H](C(=O)O)N1` [PIDOLIC ACID], for which the Activity is recorded as 0.69.

`O=C(O)[C@H]1CCC(=O)N1Cc1ccccc1`: the Activity was found to be 0.46.

For the compound `O=C(N[C@@H](COCc1ccccc1)C(=O)O)OCc1ccccc1`, the Activity turned out to be 0.48.

Take `O=C(O)[C@@H]1CCC(=O)N1Cc1cccc2ccccc12`: the Activity was 0.35.

With `COC(=O)[C@@H]1CCC(=O)N1Cc1ccc(Cl)cc1`, the Activity stood at 0.67.

Take `COC(=O)[C@@H]1CCCN1C(=O)c1ccccc1`: the Activity was found to be 0.9.

For `CC(C)(C)[C@H]1OC(=O)[C@@]2(C3(O)CCCCC3)CCC(=O)N12`, the Activity came to 0.2.

Consider `COC(=O)[C@@H]1CCCN1C(=O)/C=C/c1ccccc1`, for which the Activity is given as 0.47.

Take `CC(C)(C)OC(=O)[C@@H]1CCC(=O)N1Cc1ccccc1Cl`: the Activity turned out to be 0.17.

In the case of `O=C(N[C@H](CO)C(=O)O)OCc1ccccc1`, the Activity worked out at 0.36.

On to `CCOC(=O)N1CCC[C@H]1C(=O)OC`, for which the Activity is on record as 0.59.

For `O=C(O)[C@@H]1CCC(=O)N1Cc1ccccc1`, the Activity is on record as 0.86.

As for `O=C(O)[C@@H]1CCC(=O)N1Cc1ccccc1Cc1ccccc1`, the Activity amounted to 0.48.

Consider `O=C(O)[C@@H]1CCCN1C(=O)Cc1ccccc1`, for which the Activity turned out to be 0.41.

For `CC(C)(C)[C@H]1OC(=O)[C@@]2([C@@H](O)c3ccccc3)CCC(=O)N12`, the Activity was 0.17.

Turning to `CC(C)N1C(=O)CC[C@H]1C(=O)OC(C)(C)C`, the Activity came out at 0.72.

As to `Cc1ccccc1CN1C(=O)CC[C@H]1C(=O)OC(C)(C)C`, the Activity was found to be 0.63.

In the case of `O=C(O)[C@@H]1CCC(=O)N1Cc1ccccc1Cl`, the Activity is 0.66.

In the case of `CC(C)(C)[C@H]1OC(=O)[C@@H]2CCC(=O)N21`, the Activity is 0.61.
